# Test results: article PMC3902942 (Nucleic Acids Research, 2013)
# pIC50, pKd: −log10 of the molar value.
# Tests used:
# [1] = test system: PU.1-λB complex (PU.1 ETS domain on immobilized λB site hairpin); test: Biosensor-SPR PU.1-DNA complex inhibition; format: binding, murine
# In short: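 Murine PU.1 ETS domain (residues 167–272), expressed in E. coli, on a Biacore T200 biosensor. 5′-Biotinylated λB-site hairpin DNA immobilised on CM4 chips. Protein injected at constant 100 nM to saturate DNA sites, with graded compound concentrations added to the protein solution. Loss of protein signal plotted against compound concentration. Transition midpoint taken as IC50.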
# [2] = biological target: λB site DNA hairpin duplex; test: Biosensor-SPR direct binding of compounds to immobilized λB site DNA hairpin; settings: read-out: KD for the λB site
Inhibition of PU.1 binding (in words) [1],pKd [2],Structure (SMILES),pIC50 ([1]; read-out: IC50 of PU.1 binding inhibition)
does not inhibit PU.1 binding,6.28,"N=C(N)c1ccc(-c2ccc(-c3ccc(C(=N)N)cc3)o2)cc1 [DB75, furamidine]",–
–,–,N=C(N)c1ccc(-c2ccc(-c3ccc(C(=N)N)cc3)[se]2)cc1 [DB1213],~5.82
